Key:
[1] = tested on: L5178Y; assay: Inhibitory activity against murine tumor cells (L5178Y/R); type: functional, Mus musculus
Summary of the method: (§1)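 L5178Y murine leukemia cells, MTX-sensitive (S) and MTX-resistant (R), kept in log-phase growth at 37 °C in RPMI-1640 with 10% fetal calf serum and 1% penicillin-streptomycin. Doubling times were 11-12 h (S) and 15-18 h (R). Cells seeded at 4.0-6.0 × 10^4 cells/mL, duplicate wells, at least six concentrations, final DMSO <2%. Untreated and DMSO controls included; cells counted by Coulter counter.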

[2] = tested on: L5178Y; assay: Inhibitory activity against murine tumor cells (L5178Y/S); type: functional, Mus musculus; summary of the method: as §1
[3] = tested on: L5178Y; assay: Inhibitory action against murine tumor cells (L5178Y/R); type: functional, Mus musculus; summary of the method: as §1
[4] = tested on: L5178Y; assay: Inhibitory action against murine tumor cells (L5178Y/S); type: functional, Mus musculus; summary of the method: as §1
[5] = Partition coefficient (logP); type: physicochemical; conditions: octanol/water
Summary of the method: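 Octanol/water partitioning. The protonated form was partitioned between octanol and 0.1 N HCl. The neutral form was partitioned between octanol and 0.1 N NaOH.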

| SMILES | Log 1/C [1] | Log 1/C [2] | Log 1/C [3] | Log 1/C [4] | logP [5] |
| --- | --- | --- | --- | --- | --- |
| Nc1ncc(Cc2cccc(Br)c2)c(N)n1 | 4.12 | 5.52 |  |  |  |
| CC(=O)Nc1ccc(Cc2cnc(N)nc2N)cc1[N+](=O)[O-] | 3.2 | 5.11 |  |  |  |
| COc1cccc(Cc2cnc(N)nc2N)c1 | 3.63 | 5.06 |  |  |  |
| COc1ccc(Cc2cnc(N)nc2N)cc1 | 3.52 | 5.1 |  |  |  |
| CC(=O)Nc1ccc(Cc2cnc(N)nc2N)cc1 | 3.23 | 5.12 |  |  |  |
| Nc1ncc(Cc2ccc(Br)cc2)c(N)n1 | 3.98 | 5.38 |  |  |  |
| CN(C)c1ccc(Cc2cnc(N)nc2N)cc1 | 4.02 | 4.95 |  |  |  |
| Cc1cccc(Cc2cnc(N)nc2N)c1 | 4.15 | 5.5 |  |  |  |
| Nc1ncc(Cc2ccc([N+](=O)[O-])cc2)c(N)n1 | 3.67 | 5.18 |  |  |  |
| Nc1ccc(Cc2cnc(N)nc2N)cc1 | 3.58 | 4.65 |  |  |  |
| Nc1ncc(Cc2ccc(OC(F)(F)F)cc2)c(N)n1 | 4.46 | 5.24 |  |  |  |
| Nc1ncc(Cc2cccc(F)c2)c(N)n1 | 3.61 | 5.27 |  |  |  |
| Nc1ncc(Cc2ccc(F)cc2)c(N)n1 | 3.9 | 5.48 |  |  |  |
| Nc1ncc(Cc2cccc(C(F)(F)F)c2)c(N)n1 | 4.37 | 5.63 |  |  |  |
| Nc1ncc(Cc2ccccc2)c(N)n1 | 3.88 | 5.24 |  |  |  |
| Nc1ncc(Cc2cccc(OCc3ccccc3)c2)c(N)n1 | 4.7 | 5.91 |  |  |  |
| COc1ccc(Cc2cnc(N)nc2N)cc1C(F)(F)F | 4.39 | 5.85 |  |  |  |
| Nc1ncc(Cc2ccc(O)c(O)c2)c(N)n1 | 4.94 | 5.06 |  |  |  |
| Nc1ncc(Cc2ccc(Cl)cc2)c(N)n1 | 4.56 | 5.37 |  |  |  |
| CCCCOCc1cccc(Cc2cnc(N)nc2N)c1 | 3.93 | 5.74 |  |  |  |
| CCCCCCCOc1cccc(Cc2cnc(N)nc2N)c1 | 4.61 | 5.1 |  |  |  |
| COc1cc(Cc2cnc(N)nc2N)cc(OC)c1 | 3.83 | 5.47 |  |  |  |

| SMILES | Log 1/C [1] | Log 1/C [2] | Log 1/C [3] | Log 1/C [4] | logP [5] |
| --- | --- | --- | --- | --- | --- |
| Nc1ncc(Cc2cccc(I)c2)c(N)n1 | 4.36 | 5.86 |  |  |  |
| Nc1ncc(Cc2cccc(O)c2)c(N)n1 | 3.09 | 4.89 |  |  |  |
| CCCCCCCOc1ccc(Cc2cnc(N)nc2N)cc1 | 5.67 | 5.13 |  |  |  |
| NC(=O)COc1cccc(Cc2cnc(N)nc2N)c1 |  |  | 3.14 | 4.91 |  |
| CCCCCCCCOc1cccc(Cc2cnc(N)nc2N)c1 | 4.92 | 5.12 |  |  |  |
| COCCOc1cccc(Cc2cnc(N)nc2N)c1 | 3.7 | 5.2 |  |  |  |
| COCCOc1ccc(Cc2cnc(N)nc2N)cc1OCCOC | 3.28 | 5.06 |  |  |  |
| COCc1cccc(Cc2cnc(N)nc2N)c1 | 3.65 | 5.28 |  |  |  |
| CCCCCCOc1cccc(Cc2cnc(N)nc2N)c1 | 5.16 | 5.3 |  |  |  |
| Nc1ncc(Cc2cc(CO)cc(CO)c2)c(N)n1 | 2.49 | 3.79 |  |  |  |
| CCCCCCOc1ccc(Cc2cnc(N)nc2N)cc1 | 5.48 | 5.47 |  |  |  |
| CCCCOc1cccc(Cc2cnc(N)nc2N)c1 | 4.99 | 5.74 |  |  |  |
| Nc1ncc(Cc2cccc(CO)c2)c(N)n1 | 2.98 | 4.97 |  |  |  |
| CCCCOc1ccc(Cc2cnc(N)nc2N)cc1 | 4.83 | 5.37 |  |  |  |
| CC1(C)N=C(N)N=C(N)N1c1ccc(CCCCc2ccc(S(=O)(=O)F)cc2Cl)c(Cl)c1 |  |  |  |  | 2.4 |
| Cc1ccc(Cc2cnc(N)nc2N)cc1 | 4.21 | 5.26 |  |  |  |
| Nc1ncc(Cc2cccc(Cl)c2)c(N)n1 | 3.85 | 5.39 |  |  |  |
| COCCOc1ccc(Cc2cnc(N)nc2N)cc1 | 3.08 | 4.77 |  |  |  |
| CS(=O)(=O)Oc1cccc(Cc2cnc(N)nc2N)c1 |  |  | 3.34 | 5.28 |  |
| COc1ccc(Cc2cnc(N)nc2N)cc1OC [DIAVERIDINE] | 3.54 | 5.41 |  |  |  |
| COCCOc1c(OC)cc(Cc2cnc(N)nc2N)cc1OC [TETROXOPRIM] | 3.16 | 4.2 |  |  |  |

— ChEMBL document CHEMBL1122051 (J Med Chem, 1982)
